Data on three molecules can be found in ChEMBL document CHEMBL1142316, “Synthesis and biological evaluation of bengacarboline derivatives” (Bioorg Med Chem Lett, 2008).

For one data set, the system named is LoVo. Briefly: Cytotoxicity against human LoVo cells after 72 hrs. Type of data set: functional, cell-based. The procedure, abridged: (§1)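 Cells (ATCC) were exposed in log-phase growth for 72 h to compound across 10 µM to 10 nM in RPMI with 10% FCS, 4 mM glutamine, penicillin/streptomycin and fungizone, at 37 °C under 5% CO2. Viability was read as ATP from viable cells by luminescence kit. IC50 is the dose cutting ATP release by 50%.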

For data set [1], the target named is DNA topoisomerase 2-alpha (Homo sapiens, UniProt P11388). Briefly: Inhibition of topoisomerase 2 mediated DNA relaxation.
The next data set deals with MCF7. Briefly: Cytotoxicity against human MCF7 cells after 72 hrs. It is filed as functional, cell-based. The following applies: MCF7, 72 h. The procedure, abridged:
as §1

The test system of data set [2] is A549. Briefly: Cell cycle arrest in human A549 cells by accumulation at S phase after 48 hrs by flow cytometry. It is filed as functional, cell-based. The method, boiled down:
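A549 cells were seeded at 1.3 × 10^4 cells/cm², then drug-treated. They were stained with propidium iodide and read by flow cytometry on the […] channel. G1, S and G2/M fractions were obtained by deconvolution.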

Data set [3] in a line: Cytotoxicity against human Namalwa cells after 72 hrs. It is filed as functional, cell-based. The following applies: NAMALVA. The procedure, abridged: as §1
Another data set deals with BXPC-3. Briefly: Cytotoxicity against human BxPC3 cells after 72 hrs. It is filed as functional, cell-based. The following applies: BXPC-3, 72 h. The procedure, abridged:
as §1

Data set [4] relates to A549. Briefly: Cytotoxicity against human A549 cells after 72 hrs. It is filed as functional, cell-based. The note with it: A549, 72 h. The procedure, abridged: as §1
Data set [5] can be described thus: Inhibition of topoisomerase by kinetoplast DNA decatenation assay at 100 uM.
The next data set relates to SK-OV-3. Briefly: Cytotoxicity against human SKOV3 cells after 72 hrs. Type of data set: functional, cell-based. The following applies: SK-OV-3, 72 h. The method, boiled down: as §1
The target in another data set is T1, DNA topoisomerase 1 (Homo sapiens, UniProt P11387).
T1 sequence (P11387 whole entry): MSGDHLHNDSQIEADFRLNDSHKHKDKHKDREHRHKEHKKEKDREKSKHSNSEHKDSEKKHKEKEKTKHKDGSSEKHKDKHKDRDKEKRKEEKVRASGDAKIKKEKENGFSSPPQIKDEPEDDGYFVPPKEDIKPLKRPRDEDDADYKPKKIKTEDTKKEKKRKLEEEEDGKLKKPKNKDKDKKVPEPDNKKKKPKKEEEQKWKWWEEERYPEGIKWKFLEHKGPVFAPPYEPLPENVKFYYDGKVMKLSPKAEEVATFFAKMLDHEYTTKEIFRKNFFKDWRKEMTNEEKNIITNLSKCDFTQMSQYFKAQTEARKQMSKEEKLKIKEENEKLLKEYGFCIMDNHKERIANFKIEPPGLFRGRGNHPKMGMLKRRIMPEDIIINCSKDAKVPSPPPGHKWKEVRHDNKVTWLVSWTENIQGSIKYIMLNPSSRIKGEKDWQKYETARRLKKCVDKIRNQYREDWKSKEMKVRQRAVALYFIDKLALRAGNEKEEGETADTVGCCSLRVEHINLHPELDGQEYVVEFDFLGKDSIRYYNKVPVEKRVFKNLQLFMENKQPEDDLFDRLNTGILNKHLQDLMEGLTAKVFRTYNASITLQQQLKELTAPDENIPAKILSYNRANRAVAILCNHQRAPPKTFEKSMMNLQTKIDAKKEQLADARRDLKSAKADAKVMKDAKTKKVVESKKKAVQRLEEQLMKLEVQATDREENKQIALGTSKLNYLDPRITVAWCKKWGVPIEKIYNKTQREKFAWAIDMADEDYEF
Briefly: Inhibition of topoisomerase 1-mediated DNA relaxation. The procedure, abridged: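 Supercoiled plasmid DNA (200 ng) was incubated 20 min at 37 °C with the minimum purified topoisomerase I needed for full relaxation, with or without drug at 1, 3.2, 10 or 100 µM. The reaction was stopped with SDS–proteinase K, and products were resolved by agarose gel electrophoresis.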

The next data set has as its system V79. Briefly: Effect on DNA damage in Chinese hamster V79 cells at 10 uM after 1 hr by comet assay relative to control. It is filed as functional, cell-based. The note with it: Cricetulus griseus. The procedure, abridged:
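Cells were treated for 1 h at 10 µM. Controls carried 1% DMSO, matching the drug samples. Strand breaks were scored by comet assay, with representative photomicrographs (10×) of each full slide.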

Data set [6] is described as follows: Inhibition of topoisomerase by kinetoplast DNA decatenation assay.
For data set [7], the system named is P388. Briefly: Antitumor activity in mouse P388 leukemia model at 20 mg/kg, ip for 4 days. Type of data set: functional, organism-based. Set-up: dose 20 mg/kg. The procedure, abridged: (§2)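 Compounds were given ip at 10 or 20 mg/kg per injection, once daily for 4 days. Antitumor activity and toxicity were both recorded.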
The test system of data set [8] is P388. Briefly: Antitumor activity in mouse P388 cells xenografted mouse at 10 mg/kg, ip for 4 days. It is filed as functional, organism-based. Also noted: dose 10 mg/kg. The method, boiled down: as §2
In another data set the test system is Mus musculus. Briefly: Toxicity in P388 cells xenografted mouse at 10 to 20 mg/kg, ip for 4 days. Type of data set: organism-based. Also noted: dose 10-20 mg/kg, route intraperitoneal. The note with it: in vivo, 96 h. The procedure, abridged: as §2
The nature of data set [9]: Displacement of ethidium bromide from DNA.
Data set [10] is described as follows: Displacement of Hoechst 33258 from DNA.
In another data set the test system is CEM/C2. Briefly: Cytotoxicity against human topoisomerase 1 mutant CEM/C2 cells. It is filed as functional, cell-based. The procedure, abridged: as §1
A further data set deals with CCRF-CEM. Briefly: Cytotoxicity against human CEM cells. It is filed as functional, cell-based. The method, boiled down:
as §1

The test system of the next data set is HL-60. Briefly: Cytotoxicity against human HL60 cells. It is filed as functional, cell-based.
Data set [11] can be described thus: Cytotoxicity against human HL60/MX2 cells. Type of data set: functional, cell-based.

The structures appear in SMILES notation. Calls of active or inactive are those of the source. No cut-off for these calls is given here.

DNA topoisomerase 2-alpha, sequence (P11388 whole entry): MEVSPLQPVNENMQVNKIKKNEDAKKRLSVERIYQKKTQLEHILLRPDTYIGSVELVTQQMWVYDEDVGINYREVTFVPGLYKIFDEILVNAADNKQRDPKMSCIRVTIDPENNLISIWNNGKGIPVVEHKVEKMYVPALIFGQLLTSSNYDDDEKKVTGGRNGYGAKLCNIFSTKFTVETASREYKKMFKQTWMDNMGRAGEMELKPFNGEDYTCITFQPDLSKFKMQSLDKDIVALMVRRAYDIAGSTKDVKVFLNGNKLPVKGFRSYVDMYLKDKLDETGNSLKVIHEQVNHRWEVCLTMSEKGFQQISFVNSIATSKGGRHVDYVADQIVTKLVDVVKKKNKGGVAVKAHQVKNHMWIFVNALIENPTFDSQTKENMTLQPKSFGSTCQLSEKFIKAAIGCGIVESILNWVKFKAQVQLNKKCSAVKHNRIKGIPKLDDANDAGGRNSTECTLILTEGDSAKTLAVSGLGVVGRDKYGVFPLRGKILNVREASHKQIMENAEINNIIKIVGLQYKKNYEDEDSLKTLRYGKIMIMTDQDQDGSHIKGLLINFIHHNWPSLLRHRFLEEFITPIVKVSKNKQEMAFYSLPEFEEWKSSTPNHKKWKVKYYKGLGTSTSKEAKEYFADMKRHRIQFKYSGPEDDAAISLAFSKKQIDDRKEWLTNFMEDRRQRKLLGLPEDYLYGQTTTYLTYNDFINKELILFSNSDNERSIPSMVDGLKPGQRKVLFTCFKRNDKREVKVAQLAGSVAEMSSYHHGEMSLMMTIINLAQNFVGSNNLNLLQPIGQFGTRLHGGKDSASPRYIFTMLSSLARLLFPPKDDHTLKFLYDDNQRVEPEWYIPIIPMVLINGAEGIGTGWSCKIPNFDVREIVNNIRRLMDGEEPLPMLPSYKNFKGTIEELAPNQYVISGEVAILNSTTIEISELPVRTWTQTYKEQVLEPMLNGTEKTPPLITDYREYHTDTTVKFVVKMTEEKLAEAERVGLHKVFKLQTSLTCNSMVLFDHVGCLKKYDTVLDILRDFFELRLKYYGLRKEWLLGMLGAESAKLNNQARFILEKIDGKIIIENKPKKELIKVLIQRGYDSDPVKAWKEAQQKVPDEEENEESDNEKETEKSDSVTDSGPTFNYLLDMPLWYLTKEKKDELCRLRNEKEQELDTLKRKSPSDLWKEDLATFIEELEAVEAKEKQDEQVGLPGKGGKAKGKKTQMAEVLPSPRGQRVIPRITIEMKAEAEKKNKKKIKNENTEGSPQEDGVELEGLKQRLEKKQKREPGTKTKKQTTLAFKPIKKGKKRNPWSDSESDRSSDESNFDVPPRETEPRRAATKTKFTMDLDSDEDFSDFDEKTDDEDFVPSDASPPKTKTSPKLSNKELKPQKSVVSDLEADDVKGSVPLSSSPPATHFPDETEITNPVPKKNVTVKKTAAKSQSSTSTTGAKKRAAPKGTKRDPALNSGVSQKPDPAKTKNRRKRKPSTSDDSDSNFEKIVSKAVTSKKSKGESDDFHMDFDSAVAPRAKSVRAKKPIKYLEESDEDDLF

By IC50 is commonly meant the concentration that gives 50% inhibition. A lower IC50 goes with higher potency. As to `NCCc1c(C2(c3c[nH]c4ccccc34)NCCc3c2[nH]c2ccccc32)[nH]c2ccccc12` (stereo not given) [BENGACARBOLINE], the IC50 is 9.9 µM in the data set on LoVo; more than 100 µM in data set [1]; 8.6 µM in the data set on MCF7; more than 10 µM in data set [3]; 10 µM with BXPC-3; 7.1 µM in the data set on A549 [4]. Besides, the concentration for half-maximal inhibition (IC50) in the data set with SK-OV-3 is more than 10 µM. Besides, the result in the data set with A549 [2] was Active. Moreover, in data set [5], the result was inactive.

With `NCCc1c(C(c2[nH]c3cc(Br)ccc3c2CCNC(=O)C(F)(F)F)c2cn(S(=O)(=O)c3ccccc3)c3ccccc23)[nH]c2cc(Br)ccc12` (stereo not given), the IC50 in the data set on LoVo is 4.5 µM; against DNA topoisomerase 1, 9 µM; in data set [6] it was 20 µM; in data set [1], 19 µM; with MCF7, 4.9 µM; in data set [3], 3.5 µM. The concentration for half-maximal inhibition (IC50) in the data set with BXPC-3 turned out to be 3.6 µM; in the data set on A549 [4] it was 5 µM; in the data set with SK-OV-3, 6.5 µM. The outcome in the data set with V79 was Active. For the same molecule, the Activity entry was “Non-toxic” in the data set on P388 [7], “Non-toxic” in the data set with P388 [8], “Dose-dependent effect” with A549 [2] and “Non-toxic” in the data set with Mus musculus. The result in data set [9] and in [10] was inactive.

In the case of `NCCc1c(C(c2[nH]c3cc(Br)ccc3c2CCNC(=O)C(F)(F)F)c2c[nH]c3ccccc23)[nH]c2cc(Br)ccc12` (stereo not given), the IC50 in the data set with CEM/C2 stood at 5.6 µM; in the data set on LoVo it was 5 µM; with CCRF-CEM, 5.5 µM; on DNA topoisomerase 1 it was 8 µM; in data set [6], 20 µM; in data set [1], 13 µM. The half-inhibitory concentration (IC50) stood at 8.8 µM in the data set with HL-60; 10 µM in data set [11]; 4.2 µM with MCF7; 5.4 µM in data set [3]; 5.1 µM with BXPC-3; 4.6 µM in the data set with A549 [4]. For the same molecule, in the data set on SK-OV-3, inhibition was half-maximal at 6.5 µM (IC50). Also, the outcome with V79 was Active. The Activity result in the data set on P388 [7] was “Non-toxic”; in the data set on P388 [8], “Non-toxic”; in the data set on A549 [2], “Dose-dependent effect”; with Mus musculus it was “Non-toxic”. The result in data set [9] and in data set [10] was inactive.
